Screening data as filed in PubChem.
Most compounds without a hit are left out; they make up all but 4.1% or so of the library.
APP 5'UTR act – activates APP 5'UTR luciferase reporter; SH-SY5Y APP 5'UTR luciferase reporter, luminescence; zero percent = DMSO vehicle wells; activation, % at 2 µM; 1% of 190,000 active;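 active = activation above a set limit, based on mean plus 3 SD of controls, cut at about 140% in these data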
FLuc act counter – affects firefly luciferase, flagging false hits in luciferase stimulation screens | P08659 | ATPlite luciferase biochemical, luminescence, 10 min; 0 = ATP-free wells, 1 = DMSO control | activation factor at 10 µM | 200,000 tested, under 10 active | AID 1027;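 active = luciferase activation factor, scaled between plate controls, of at least 2 with compound at 10 µM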
Target sequence (P08659 whole entry, looked up): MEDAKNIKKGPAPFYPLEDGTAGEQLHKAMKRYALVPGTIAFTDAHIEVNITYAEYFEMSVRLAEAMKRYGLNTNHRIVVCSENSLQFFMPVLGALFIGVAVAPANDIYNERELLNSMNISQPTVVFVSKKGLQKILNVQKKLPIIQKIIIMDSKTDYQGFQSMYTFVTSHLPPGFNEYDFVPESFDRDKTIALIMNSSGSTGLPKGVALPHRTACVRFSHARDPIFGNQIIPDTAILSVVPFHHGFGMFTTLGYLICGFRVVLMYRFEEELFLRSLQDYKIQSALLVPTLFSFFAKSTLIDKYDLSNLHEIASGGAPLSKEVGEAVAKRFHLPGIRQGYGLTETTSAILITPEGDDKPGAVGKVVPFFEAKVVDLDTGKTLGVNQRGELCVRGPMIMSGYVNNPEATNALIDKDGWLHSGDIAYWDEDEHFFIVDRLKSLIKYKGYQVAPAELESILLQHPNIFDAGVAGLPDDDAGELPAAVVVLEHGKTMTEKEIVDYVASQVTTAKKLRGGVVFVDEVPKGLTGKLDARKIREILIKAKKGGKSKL
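Assay system: Luciferase/luciferin detection reagent, cell-free biochemical luciferase assay / Read-out: luciferase activation / Benchmarks: No-ATP low control, compound-free enzyme-plus-ATP high control / Medium: PBS buffer for ATP / Detection: luminescence measurement of luciferase light output / Schedule: 10 min at ambient temperature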
STAT1 act – increases IFN-gamma driven STAT1 reporter signal; 2.6% of 200,000 active; AID 932; activation (% of control), % at 5.5 µM; NIH 3T3 STAT1-luciferase reporter, luminescence; 100% = IFN-gamma alone, no compound;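 active = activation above the screen-wide mean activation plus 3 SD, cut at about 130% in these data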;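 note: raw ratio to IFN-gamma control signal so 100% means no change and 0% no light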
FLuc inh counter – inhibits firefly luciferase, flagging false hits in luciferase inhibition screens; P08659; ATPLite firefly luciferase biochemical luminescence, 10 min; inhibition, % at 10 µM; 1.5% of 200,000 active; AID 1006;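 active = inhibition above about 50% when tested at 10 µM, limit read from the data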
NF-kB expr up – NF-kB expression increase, human neuronal cells | NF-kB reporter expression; active compounds read high | fold change at 12.5 µM | 1.6% of 190,000 active; in the data active = fold change above about 3.3
* marks the source's active call; other numbers are inactive results; . = no result given.

SMILES	APP 5'UTR act	FLuc act counter	STAT1 act	FLuc inh counter	NF-kB expr up
COC(=O)Nc1ccc2c(c1)OCO2	3.2	1	112.2	-3.0	1.12
Cc1ccccc1Nc1nc(N)nc(COC(=O)c2ccc(O)cc2)n1	12.2	1	102.9	-1.7	1.02
COc1ccccc1OCC(=O)Nc1ccc(Cl)cc1	17.2	1	112.8	2.9	1.46
O=C(Nc1nc2ccc(Cl)cc2s1)c1ccco1	132.4	0.4	116.3	62.8*	7.35*
CCN1CCN(Cc2ccc(NC(=O)Nc3ccccc3Cl)cc2)CC1	140.6*	0.3	117.6	65.8*	2.47
Cc1cc(NC(=O)CN2CCN(c3cccc(Cl)c3)CC2)no1	10.7	1.1	93.8	-8.6	1.19
Cc1ccc(C(=O)NC2CCc3ccccc3C2=O)cc1 (stereo not drawn)	155.6*	0.4	141.4*	61.9*	3.92*
O=C(NCCC1=CCCCC1)Nc1ccc2nsnc2c1	165.0*	0.5	133.2*	45.7	6.44*
CCc1ccc(NC(=S)/N=C(\N)Nc2nc(C)c3cc(CC)ccc3n2)cc1	-19.3	1.1	101.6	-6.4	0.94
Cc1ccc(C2CC(=O)NC(SCCC(C)C)=C2C#N)cc1 (stereo not drawn)	4.9	1	96.4	-2.9	1.09
CC1CCCCC12NC(=O)N(CC(=O)NC(=O)Nc1ccc3c(c1)OCCO3)C2=O (stereo not drawn)	77.9	0.7	131.7*	33.1	1.09
Nc1nc(NCc2ccccc2)nc(-c2ccccc2)n1	-0.3	1	92.2	-3.4	1.33
CNC(=O)c1cc2cc(Cl)cc(OC)c2oc1=O	-0.4	.	98.3	.	.
CCNC(=O)COC(=O)c1ccc(-c2nc3ccccc3s2)s1	52.0	0.1	98.2	86.7*	1.09
Clc1ccc(OCc2cn3ccccc3n2)c2ncccc12	82.6	0.8	144.7*	22.3	2.95
COc1ncccc1-c1nnn(-c2ccccc2)n1	158.4*	0.5	148.9*	53.8*	4.75*
c1csc(-c2ccc3ccccc3n2)c1	42.9	0.6	147.3*	40.0	2.2
COc1cccc2cc(-c3nc4ccccc4o3)c(=O)oc12	122.4	0.4	119.1	59.8*	2.95
O=C(CN(c1ccc(F)cc1)S(=O)(=O)c1ccc2c(c1)OCCO2)NCc1ccncc1	9.3	1.1	100.1	-6.4	0.99
CC(C)COc1ccc(-c2nnc(-c3ccncc3)o2)cc1	33.8	0.9	136.0*	6.6	2.82
CNC(=O)c1ccccc1NC(=O)c1c(O)c2c([nH]c1=O)CCCC2	-3.4	0.9	105.9	13.2	0.84
Clc1ccc(OCc2cc(-c3ccccc3)no2)c(Cl)c1	187.8*	0.5	72.5	51.4*	4.53*
CC(=O)N(C)Cc1ccc(C(=O)CCl)cc1	-2.5	1	89.5	-0.7	3.79*
CCc1ccc(NC2=NCC(c3ccccc3)S2)cc1 (stereo not drawn)	30.4	1	129.5*	3.1	3.22
Fc1ccc(-n2nnc(-c3nccs3)n2)cc1	147.9*	0.2	107.3	75.5*	4.71*
SMILES	APP 5'UTR act	FLuc act counter	STAT1 act	FLuc inh counter	NF-kB expr up
CCN1CCN(c2ccc(NC(=O)c3ccc(C#N)cc3F)cc2Cl)CC1	7.5	1	109.8	-0.5	1.32
CC1(C)CC(NC(=O)c2cccc3ccccc23)CC(C)(C)N1	-11.0	1	93.7	-2.9	1
N#C/C(=C\c1ccc(-c2ccc(F)cc2)o1)C(=O)Nc1nc(-c2cccs2)cs1	-2.5	1	99.8	0.7	1.08
Cc1cc(C)nc(N/N=C/c2sccc2C)n1	21.5	0.9	115.4	10.9	1.26
COc1ccc(OC)c(Cc2nnc(CCC(=O)N3CCCCC3c3nccs3)o2)c1 (stereo not drawn)	35.1	1	134.4*	-1.6	2.31
O=C(N/N=C/c1cccc(F)c1)c1c(O)c2c([nH]c1=O)CCCC2	141.7*	0.9	103.2	5.3	1.22
Cc1cccc(OCC(=O)Nc2ccc3nc(C)sc3c2)c1	5.5	1	107.6	3.5	0.99
O=c1cc(CSc2ccc(Cl)cc2)nc(-c2ccccc2)[nH]1	-18.2	1.1	106.0	-7.4	1.25
Cc1csc(C(C#N)C(=O)c2cc3ccccc3o2)n1 (stereo not drawn)	39.9	0.1	117.1	87.8*	1.94
Cc1ccc(O)c(NC(=O)C2CC(c3ccc(F)cc3)=NO2)c1 (stereo not drawn)	-7.7	1	97.7	-4.8	1.12
CNC(=S)N=Nc1c(O)[nH]c2ccccc12	11.9	1	108.0	-4.6	1.2
CCCCN1CCc2c([nH]c3ccc(C)cc23)C1=O	123.2	1	150.6*	4.0	3.16
O=C1C2C3C=CC(C4CC34)C2C(=O)N1/N=C/c1c[nH]c2ccccc12 (stereo not drawn)	61.6	0.2	133.4*	77.8*	1.4
